Screens as filed in PubChem BioAssay.
This is a sample that favours compounds with a hit; in the whole collection about 2.4% have one here.
MC4R antag cAMP – human MC4R antagonism in cAMP assay; inhibition, % at 6.5 µM; AID 540295; 0.48% of 360,000 active; P32245; MC4R-expressing cells, MTII-stimulated cAMP, LANCE TR-FRET;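 active = inhibition above its plate's cutoff, the mean of tested wells on that plate plus 3 SD, cut at about 29% in these data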
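material = U2OS cells stably expressing human melanocortin 4 receptor (MC4R) | also added = Melanotan II challenge | dosing = single nominal compound dose of 6.5 µM | detection = TR-FRET with Eu-cAMP and labeled anti-cAMP, 671 nm | replication = singlicate | timing = compound 30 min, challenge 1 h, detection 1 h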
MOR-DOR ag – OPRM1-OPRD1 heterodimerization agonism | cells, luminescence | 0.3% of 340,000 active | activation, % at 9.3 µM | P35372+P41143 | AID 504326; in the data active = activation above about 18%
HTR5A ag – activates human HTR5A in OPRM1-OPRD1 agonist counter-screen; HTR5A agonist assay, luminescence, cell-based; activation, % at 9.3 µM; 0.61% of 340,000 active; AID 504692; in the data active = activation mostly above about 9.5%, no sharp cut-off; inactive = mostly below about 7.6%
Target sequence (P47898 whole entry, looked up): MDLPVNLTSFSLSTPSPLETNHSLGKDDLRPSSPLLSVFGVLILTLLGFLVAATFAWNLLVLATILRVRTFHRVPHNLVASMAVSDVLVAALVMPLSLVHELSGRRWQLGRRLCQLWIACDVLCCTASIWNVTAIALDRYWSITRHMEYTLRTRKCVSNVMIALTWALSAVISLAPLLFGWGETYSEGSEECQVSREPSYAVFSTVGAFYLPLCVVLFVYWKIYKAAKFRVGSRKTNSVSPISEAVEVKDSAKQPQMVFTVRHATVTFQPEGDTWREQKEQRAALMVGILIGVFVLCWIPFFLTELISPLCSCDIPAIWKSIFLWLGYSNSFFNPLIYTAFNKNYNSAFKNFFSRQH
MOR-DOR inv ag-1 – mu-delta opioid heterodimer inverse agonism; P35372+P41143; cell-based MOR-DOR heterodimer luminescence; inhibition, % at 9.3 µM; 0.21% of 340,000 active; in the data active = inhibition above about 22%, passing the limit was not always enough
HTR5A inv ctr – HTR5A inverse agonism, opioid heterodimer counter-screen | 0.083% of 340,000 active | HTR5A cell line, luminescence | P47898 | inhibition, % at 9.3 µM; in the data active = inhibition mostly above about 23%, no sharp cut-off; inactive = mostly below about 18%
MC4R ag barr – activates human MC4R beta-arrestin recruitment. 0.98% of 360,000 active. P32245. U2OS MC4R beta-arrestin complementation, luminescence; percent of melanotan II response, DMSO zero. AID 540308. activation, % at 8.9 µM;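 active = activation above a per-plate cutoff, the mean activation of sample wells on that plate plus 3 SD, cut at about 8% in these data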
MOR-DOR inv ag-2 – inverse agonist of OPRM1-OPRD1 heterodimerization in HTR5A counter-screen. shares compounds with HTR5A inv ctr. 190 tested, under 10 active. AID 504912. inhibition, % at 9.3 µM. U2OS counter-screen cells, complementation luminescence
HTR5A inv conf – confirmation of human HTR5A inverse agonists; shares compounds with HTR5A inv ctr; HTR5A-expressing cells, inverse agonism, luminescence; inhibition, % at 9.3 µM; 190 tested, under 10 active
A number is an active result; . = inactive; / = not tested or not shown. Unless noted, the rule behind the calls is not given here.

SMILES | MC4R antag cAMP | MOR-DOR ag | HTR5A ag | MOR-DOR inv ag-1 | HTR5A inv ctr | MC4R ag barr | MOR-DOR inv ag-2 | HTR5A inv conf
O=c1[nH]cnc2c1sc1nc(-c3ccccc3)c3c(c12)CCCC3 | . | . | . | . | . | . | / | /
O=C(CSc1nnc(-c2cccnc2)o1)Nc1ccccc1F | . | . | . | . | . | . | / | /
O=C1/C(=C\c2ccc(O)c(O)c2)SC(=S)N1Cc1ccccc1 | . | . | . | . | 30 | . | . | .
CC(=O)c1ccc(-c2cnc3c(NC=O)cc(-c4ccc(N5CCN(C)CC5)cc4)cn23)cc1 | . | / | / | / | / | . | / | /
Cc1cccc(NC(=O)CNC(=O)c2cccs2)n1 | . | . | . | . | 31 | . | . | .
Cc1onc(-c2ccccc2)c1C(=O)Nc1nnc(N2CCCCCC2)s1 | . | . | . | . | 25 | . | . | .
CCOc1cc(/C=C2/SC(=S)N(CC3CCCO3)C2=O)ccc1O (stereo not drawn) | . | . | . | . | 31 | . | . | .
CSc1ccc(/C=C/c2ccc3cccc(O)c3n2)cc1 | . | . | . | . | 24 | . | . | .
CCCCOc1ccc(/C=C(\C(=O)O)c2ccc(S(=O)(=O)N3CCCC3)s2)cc1 | . | . | . | . | . | . | / | /
NC(COCc1ccccc1)c1csc(Nc2ccc(C(F)(F)F)cn2)n1 (stereo not drawn) | . | / | / | / | / | . | / | /
O=C(CCc1nnc2ccc(NCc3ccco3)nn12)Nc1ccccc1F | . | . | . | . | . | . | / | /
N#Cc1c(NC(=O)C2CC(c3c(F)cccc3Cl)=NO2)sc2c1CCC2 (stereo not drawn) | . | . | . | . | . | . | / | /
COc1cccc(/C=C2\SC(=S)N(CCCC(=O)Nc3ccc(C(=O)O)cc3)C2=O)c1 | . | . | . | . | . | . | / | /
COc1cc(/C=C/C(=O)c2ccc(O)cc2)ccc1OCC#N | . | . | . | . | 48 | . | . | .
O=C(Oc1cncc(Cl)c1)c1ccco1 | . | . | . | . | . | . | / | /
Cc1n[nH]c(=S)n(NC(=O)CC(=O)Nn2c(=S)[nH]nc(C)c2=O)c1=O | . | . | . | . | 65 | . | . | .
COc1ccc(-c2ccc(C(=O)C3CC3)cc2)cc1 | . | . | . | . | . | . | / | /
O=C1/C(=C/c2ccccc2)N=C(N2CCOCC2)N1c1cccc(Cl)c1 | . | . | . | . | 33 | . | . | .
CC(=O)N1C2CCCCC2S[C@H]2CCCCC21 (stereo partly drawn) | . | . | . | . | 34 | . | . | .
CNc1c(C(=O)O)ccc2c1C(=O)c1ccccc1C2=O | . | . | . | . | 36 | . | . | .
CCOc1cc(C(c2c(C)[nH][nH]c2=O)c2c(C)[nH][nH]c2=O)cc([N+](=O)[O-])c1O | . | . | . | . | 29 | . | 42 | .
N#Cc1c(-c2ccccc2)nc(SCC(=O)Nc2ccccc2)[nH]c1=O | . | . | . | . | . | . | / | /
CC(C)c1cccc(C(C)C)c1NC(=O)c1ccc(-c2cc(Cl)ccc2Cl)o1 | . | / | / | / | / | . | / | /
COc1cc(/C=C2/SC(=S)N(c3c(C)n(C)n(-c4ccccc4)c3=O)C2=O)ccc1O | . | . | . | . | 28 | . | . | .
CC(C)(C)OC(=O)NCCc1nnc(SCC(N)=O)o1 | . | . | . | . | 49 | . | . | .
SMILES | MC4R antag cAMP | MOR-DOR ag | HTR5A ag | MOR-DOR inv ag-1 | HTR5A inv ctr | MC4R ag barr | MOR-DOR inv ag-2 | HTR5A inv conf
COc1cc(/C=C2\SC(=S)N(NC(=O)c3ccccc3OC)C2=O)ccc1O | . | . | . | . | 33 | . | . | .
Cc1ccc(S(=O)(=O)NN=C2CCC(C(C)(C)C)CC2)cc1[N+](=O)[O-] (stereo not drawn) | . | . | . | . | . | . | / | /
NS(=O)(=O)c1ccc(N=Nc2c[nH]c(=O)c(O)c2)cc1 | . | . | . | . | 32 | . | . | .
Cc1sc2ncnc(SCC(=O)N3c4ccccc4Sc4ccc(Cl)cc43)c2c1C | . | . | . | . | . | . | / | /
COc1cc2nc(C3CCC3)nc(N3CCN(c4ccccn4)CC3)c2cc1OC | . | . | . | . | 52 | . | . | .
CCC1=NN2C(=N)/C(=C\c3cccn3-c3c(C)cccc3C)C(=O)N=C2S1 | . | . | . | . | . | . | / | /
CCc1c(C)sc(NC(=O)C2CC(c3c(F)cccc3Cl)=NO2)c1C#N (stereo not drawn) | . | . | . | . | 33 | . | . | .
COc1ccc(CCn2c(C)c(C(C)=O)c(C(C)=O)c2C)cc1OC | . | . | . | . | . | . | / | /
COc1cccc(C(=O)/C=C/c2ccc(OCC#N)c(OC)c2)c1 | . | . | . | . | . | . | / | /
O=[N+]([O-])c1ccc(O)c(N=Cc2sc3ccccc3c2O)c1 | . | . | . | . | 46 | . | . | .
Clc1cccc(CN2CCC3CC2c2cc(N4CCCCC4)ccc23)c1 (stereo not drawn) | . | . | . | . | 28 | . | . | .
C[C@H](CO)N1C[C@H](C)[C@H](CN(C)S(C)(=O)=O)OCc2cnnn2CCCC1=O | . | / | / | / | / | . | / | /
C/C(=N\NC(=S)NCc1ccccc1)c1ccc2ccccc2c1OC(F)F | . | . | . | . | 54 | . | . | .
Cc1ccc(NC(=O)CNC(=O)COc2ccccc2)nc1 | . | . | . | . | 49 | . | . | .
O=C(COc1coc(CN2CCc3ccccc3C2)cc1=O)Nc1ccc(F)cc1F | . | . | . | . | 63 | . | . | .
CCCCCc1ccc(C2=NNC(=O)CC2)cc1 | . | . | . | . | . | . | / | /
O=C(CNS(=O)(=O)c1ccccc1)NCc1ccco1 | . | . | . | . | . | . | / | /
